Compound activity deposited in PubChem by several laboratories.
Compounds with a hit are over-represented: about 4.9% of the library has one in this group of screens.
STAT3 inh = IL-6 driven STAT3 reporter inhibitors, primary screen, U3A cells, luciferase, luminescence, MLSCN library | IL-6 STAT3-luciferase reporter; host cell line lacks STAT1 | inhibition, % at 5.5 µM | actives 0.89% (n = 190,000);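 active = inhibition above the mean inhibition across all screened compounds plus 3 SD, cut at about 44% in these data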;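 note: 0% = DMSO only wells and 100% = 100 µM nifuroxazide control wells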
STAT1 activator = STAT1 signaling activators, primary screen, cell-based, HTS, luciferase reporter. NIH 3T3 STAT1-luciferase reporter, IFN-gamma, luminescence; 100% = IFN-gamma alone, no compound. activation (% of control), % at 5.5 µM. actives 2.6% (n = 200,000). AID 932, 2007;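 active = activation above the screen-wide mean activation plus 3 SD, cut at about 130% in these data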;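 note: raw ratio to IFN-gamma control signal so 100% means no change and 0% no light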
STAT3 act = IL-6 driven STAT3 reporter potentiators, primary screen, U3A cells, luciferase, luminescence, MLSCN library; IL-6 STAT3-luciferase reporter; 100% = signal with IL-6 EC80 alone; activation (% of control), % at 5.6 µM; actives 0.91% (n = 190,000); AID 871, 2007;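 active = activation above the screen-wide mean of compound activation plus 3 SD, cut at about 130% in these data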;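 note: 0% = background luminescence of wells with medium and substrate only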
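system = STAT3-luciferase reporter U3A cells | reagent = IL-6 stimulus at 33 ng/mL final | timing = 1 h compound pre-exposure, 6 h IL-6 stimulation, 37 °C | measured by = luminescence | evaluation = % activation versus median of IL-6-stimulated wells | control set = IL-6-only wells as 100% reference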
NF-kB neuron act = activators of NF-kB expression in neurons, primary screen, cell-based, HTS | human neuronal cells, NF-kB reporter expression; hits give high values | fold change at 12.5 µM | actives 1.6% (n = 190,000); in the data active = fold change above about 3.3
APP 5'UTR act = activators of APP 5'UTR luciferase reporter, primary screen, SH-SY5Y cells; activation, % at 2 µM; actives 1% (n = 190,000); AID 1276, 2008; SH-SY5Y APP 5'UTR luciferase reporter, luminescence; zero percent = DMSO vehicle wells;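 active = activation above a set limit, based on mean plus 3 SD of controls, cut at about 140% in these data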
STAT1 blocker = STAT1 signaling inhibitors, primary screen, cell-based, HTS, luciferase reporter; NIH 3T3 STAT1-luciferase reporter, IFN-gamma, luminescence; inhibition, % at 5.5 µM; actives 0.35% (n = 200,000); AID 920, 2007;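 active = inhibition above a set limit, the mean inhibition across all tested compounds plus 3 SD, cut at about 34% in these data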;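 note: 0% = IFN-gamma with DMSO and 100% = IFN-gamma with 300 µM nifuroxazide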
STAT1 activ conf = STAT1 signaling activators, confirmation, cell-based, HTS, luciferase reporter | shares compounds with STAT1 activator | NIH 3T3 STAT1-luciferase reporter, IFN-gamma potentiation, luminescence; 100% = IFN-gamma EC80 alone, no compound | activation (% of control), % at 5.7 µM | actives 97% (n = 1,200);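 active = activation above a set limit carried over from the earlier primary STAT1 screen, cut at about 140% in these data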;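 note: simple ratio to median IFN-gamma plus DMSO wells so 0% means no light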
NFkB act = NF-kB reporter activators, TNF-alpha stimulated, counter-screen for STAT1 activator project, cell-based, HEK293T, luciferase luminescence; 100% = TNF-alpha with vehicle only; activation (% of control), % at 5.7 µM; actives 43% (n = 1,200); shares compounds with STAT1 activator;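 active = activation above the mean of solvent-only control wells plus 3 SD, set per campaign, cut at about 130% in these data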;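 note: TNF-alpha given at a submaximal dose yielding about 80% of full reporter signal; values are well signal over median control so 100% means no change and 0% no light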
STAT3 act STAT1c = STAT3 reporter activation by STAT1 hits, confirmation, counter-screen for STAT1 activator project, U3A cells, luciferase, luminescence; activation (% of control), % at 5.7 µM; AID 1316, 2008; shares compounds with STAT1 activator; actives 46% (n = 1,200); IL-6; cells lack STAT1; 100 = IL-6 alone, no compound effect;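 active = activation above the solvent-only control well mean plus 3 SD, set per plate batch, cut at about 110% in these data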;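 note: 0% = no luminescence and 100% = median IL-6 plus DMSO wells; higher means more STAT3 reporter activation so hits are non-selective activators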
Starred values were filed as active, the others as inactive.

`CCOC(=O)C1=C(CSc2nc(CC)c(C)cc2C#N)OC(N)=C(C#N)C1c1ccccc1` (stereo not drawn) gave STAT3 inh 4, STAT1 activator 87, STAT3 act 102, NF-kB neuron act 0.96, APP 5'UTR act 11 and STAT1 blocker 14.
`O=C(O)c1ccc(N/N=C/C=C/c2ccccc2[N+](=O)[O-])cc1` gave STAT3 inh -34, STAT1 activator 163*, STAT3 act 128, NF-kB neuron act 0.87, APP 5'UTR act 113, STAT1 blocker -73, STAT1 activ conf 177*, NFkB act 139* and STAT3 act STAT1c 129*.
O=C(Nc1ccc2c(c1)C(=O)N(c1ccccc1)C2=O)C1CCCO1 (stereo not drawn) was read as STAT3 inh 11, STAT1 activator 126, STAT3 act 94, NF-kB neuron act 1.3, APP 5'UTR act -2 and STAT1 blocker -28.
COc1ccc(Cn2c(C3CC3)nc3ccc(NC(=O)C4CC4)cc3c2=O)cc1 was read as STAT3 inh -5, STAT1 activator 209*, STAT3 act 110, NF-kB neuron act 8.4*, APP 5'UTR act 173*, STAT1 blocker -119, STAT1 activ conf 294*, NFkB act 144* and STAT3 act STAT1c 124*.
Screening Cc1c(C(=O)N2CCc3ccccc32)oc2ccccc12 returned STAT3 inh -5, STAT1 activator 155*, STAT3 act 107, NF-kB neuron act 8.2*, APP 5'UTR act 156*, STAT1 blocker -62, STAT1 activ conf 217*, NFkB act 141* and STAT3 act STAT1c 150*.
`COc1ccc(Cc2noc(CN3CCCN(C4Cc5ccccc5C4)CC3)n2)cc1OC` gave STAT3 inh -6, STAT1 activator 105, STAT3 act 110, NF-kB neuron act 0.8, APP 5'UTR act 1 and STAT1 blocker -8.
Screening O=c1/c(=C/c2ccccn2)sc2nc3ccccc3n12 returned STAT3 inh -13, STAT1 activator 184*, STAT3 act 116, NF-kB neuron act 4.8*, APP 5'UTR act 66, STAT1 blocker -92, STAT1 activ conf 289*, NFkB act 138* and STAT3 act STAT1c 158*.
Screening CCOC(=O)c1c(C)[nH]c(C(=O)OCCOc2ccccc2C)c1C returned STAT3 inh -14, STAT1 activator 159*, STAT3 act 118, NF-kB neuron act 3.4*, APP 5'UTR act 118, STAT1 blocker -65, STAT1 activ conf 183*, NFkB act 125 and STAT3 act STAT1c 123*.
CCCc1cc2c(-c3ccccc3)cc(=O)oc2cc1OCc1ccc(C(=O)O)o1 was read as STAT3 inh -7, STAT1 activator 100, STAT3 act 110, NF-kB neuron act 1.3, APP 5'UTR act 11 and STAT1 blocker -2.
O=C(Nc1ccccc1N1CCN(C(=O)c2ccccc2)CC1)c1cc(Br)ccc1Cl was read as STAT3 inh -13, STAT1 activator 98, STAT3 act 115, NF-kB neuron act 0.47, APP 5'UTR act -7 and STAT1 blocker 2.
